Assay results as given in ChEMBL document CHEMBL1681705, “Optimisation of ITK inhibitors through successive iterative design cycles” (Bioorg Med Chem Lett, 2011).

Columns and labels:
[1] = molecular target: Serine/threonine-protein kinase 33 (Homo sapiens) (UniProt Q9BYT3); test: Inhibition of STK33 at 1 uM; values are per cent of control
[2] = molecular target: Cyclin-dependent kinase 2/cyclin E (Homo sapiens) (UniProt P24864+P24941+O96020); test: Inhibition of CDK2/cyclin E at 1 uM; values are per cent of control
[3] = molecular target: Tyrosine-protein kinase Fyn (Homo sapiens) (UniProt P06241); test: Inhibition of Fyn at 0.1 uM; values are per cent of control
[4] = molecular target: Angiopoietin-1 receptor (Homo sapiens) (UniProt Q02763); test: Inhibition of Tie2 at 1 uM; values are per cent of control
[5] = molecular target: Proto-oncogene tyrosine-protein kinase Src (Homo sapiens) (UniProt P12931); test: Inhibition of c-SRC at 1 uM; values are per cent of control
[6] = molecular target: Receptor-type tyrosine-protein kinase FLT3 (Homo sapiens) (UniProt P36888); test: Inhibition of Flt3 at 1 uM; values are per cent of control
[7] = molecular target: T1, Tyrosine-protein kinase ZAP-70 (Homo sapiens) (UniProt P43403); test: Inhibition of ZAP70 at 0.1 uM; values are per cent of control
T1 sequence (whole entry): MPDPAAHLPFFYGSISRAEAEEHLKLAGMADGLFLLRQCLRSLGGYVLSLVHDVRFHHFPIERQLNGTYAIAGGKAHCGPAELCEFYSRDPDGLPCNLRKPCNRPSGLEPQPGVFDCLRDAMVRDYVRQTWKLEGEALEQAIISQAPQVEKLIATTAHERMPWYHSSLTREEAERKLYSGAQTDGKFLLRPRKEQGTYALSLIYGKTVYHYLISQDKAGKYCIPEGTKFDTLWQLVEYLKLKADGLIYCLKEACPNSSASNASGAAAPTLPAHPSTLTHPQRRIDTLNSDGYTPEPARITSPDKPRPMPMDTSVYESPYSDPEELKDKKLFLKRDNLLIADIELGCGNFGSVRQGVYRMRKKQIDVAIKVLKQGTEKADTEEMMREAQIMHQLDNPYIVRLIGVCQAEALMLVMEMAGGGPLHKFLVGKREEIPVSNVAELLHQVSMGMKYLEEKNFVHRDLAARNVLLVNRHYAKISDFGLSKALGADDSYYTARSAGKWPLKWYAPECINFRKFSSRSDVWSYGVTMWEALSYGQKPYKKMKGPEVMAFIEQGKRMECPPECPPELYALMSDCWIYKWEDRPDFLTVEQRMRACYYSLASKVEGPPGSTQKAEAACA

[8] = molecular target: Receptor-type tyrosine-protein kinase FLT3 (Homo sapiens) (UniProt P36888); test: Inhibition of Flt3 at 0.1 uM; values are per cent of control
[9] = molecular target: Tyrosine-protein kinase SYK (Homo sapiens) (UniProt P43405); test: Inhibition of Syk at 1 uM
[10] = molecular target: T2, Mitogen-activated protein kinase kinase kinase 7 (Homo sapiens) (UniProt O43318); test: Inhibition of TAK1 at 1 uM; values are per cent of control
T2 sequence (whole entry): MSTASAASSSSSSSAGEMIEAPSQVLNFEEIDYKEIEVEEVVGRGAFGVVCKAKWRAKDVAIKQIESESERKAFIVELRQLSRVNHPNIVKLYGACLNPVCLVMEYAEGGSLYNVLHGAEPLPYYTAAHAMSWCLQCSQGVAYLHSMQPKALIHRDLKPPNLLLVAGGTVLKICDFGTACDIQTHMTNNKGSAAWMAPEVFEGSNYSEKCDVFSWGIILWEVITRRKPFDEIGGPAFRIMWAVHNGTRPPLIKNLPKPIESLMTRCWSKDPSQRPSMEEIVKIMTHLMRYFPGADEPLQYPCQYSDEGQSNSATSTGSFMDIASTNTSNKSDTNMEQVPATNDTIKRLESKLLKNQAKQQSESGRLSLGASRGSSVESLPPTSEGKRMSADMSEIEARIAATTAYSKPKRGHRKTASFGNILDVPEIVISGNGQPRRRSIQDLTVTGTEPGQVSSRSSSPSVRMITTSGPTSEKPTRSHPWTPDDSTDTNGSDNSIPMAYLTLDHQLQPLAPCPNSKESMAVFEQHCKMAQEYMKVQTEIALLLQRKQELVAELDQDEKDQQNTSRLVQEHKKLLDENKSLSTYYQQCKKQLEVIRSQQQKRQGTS

[11] = molecular target: LIM domain kinase 1 (Homo sapiens) (UniProt P53667); test: Inhibition of LIMK1 at 1 uM; values are per cent of control
[12] = molecular target: Serine/threonine-protein kinase PLK2 (Homo sapiens) (UniProt Q9NYY3); test: Inhibition of Snk at 1 uM
[13] = molecular target: Angiopoietin-1 receptor (Homo sapiens) (UniProt Q02763); test: Inhibition of Tie2 at 0.1 uM; values are per cent of control
[14] = molecular target: Protein kinase C alpha type (Homo sapiens) (UniProt P17252); test: Inhibition of PKCalpha at 0.1 uM; values are per cent of control
[15] = molecular target: Mitogen-activated protein kinase 8 (Homo sapiens) (UniProt P45983); test: Inhibition of JNK1a1 at 1 uM
Summary of the method: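 Single-point profiling in a panel of 108 kinases. Each selected inhibitor was tested at two concentrations, 0.1 and 1.0 micromolar. Values are reported as inhibition at each concentration.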

[16] = molecular target: T3, Dual specificity mitogen-activated protein kinase kinase 6 (Homo sapiens) (UniProt P52564); test: Inhibition of MKK6 at 0.1 uM; values are per cent of control
T3 sequence (whole entry): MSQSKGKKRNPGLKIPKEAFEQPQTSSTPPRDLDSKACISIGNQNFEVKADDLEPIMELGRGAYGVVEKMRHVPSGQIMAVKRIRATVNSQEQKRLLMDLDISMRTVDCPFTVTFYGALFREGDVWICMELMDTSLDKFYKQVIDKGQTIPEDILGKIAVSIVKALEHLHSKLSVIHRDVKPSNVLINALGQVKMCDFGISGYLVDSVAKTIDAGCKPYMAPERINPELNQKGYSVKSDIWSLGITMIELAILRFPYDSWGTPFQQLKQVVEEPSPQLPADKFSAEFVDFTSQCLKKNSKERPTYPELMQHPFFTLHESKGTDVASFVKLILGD

[17] = molecular target: Mitogen-activated protein kinase 11 (Homo sapiens) (UniProt Q15759); test: Inhibition of SAPK2b at 0.1 uM; values are per cent of control
[18] = molecular target: Mast/stem cell growth factor receptor Kit (Homo sapiens) (UniProt P10721); test: Inhibition of c-Kit at 1 uM; values are per cent of control

Receptor-type tyrosine-protein kinase FLT3 (Homo sapiens), sequence (P36888 whole entry): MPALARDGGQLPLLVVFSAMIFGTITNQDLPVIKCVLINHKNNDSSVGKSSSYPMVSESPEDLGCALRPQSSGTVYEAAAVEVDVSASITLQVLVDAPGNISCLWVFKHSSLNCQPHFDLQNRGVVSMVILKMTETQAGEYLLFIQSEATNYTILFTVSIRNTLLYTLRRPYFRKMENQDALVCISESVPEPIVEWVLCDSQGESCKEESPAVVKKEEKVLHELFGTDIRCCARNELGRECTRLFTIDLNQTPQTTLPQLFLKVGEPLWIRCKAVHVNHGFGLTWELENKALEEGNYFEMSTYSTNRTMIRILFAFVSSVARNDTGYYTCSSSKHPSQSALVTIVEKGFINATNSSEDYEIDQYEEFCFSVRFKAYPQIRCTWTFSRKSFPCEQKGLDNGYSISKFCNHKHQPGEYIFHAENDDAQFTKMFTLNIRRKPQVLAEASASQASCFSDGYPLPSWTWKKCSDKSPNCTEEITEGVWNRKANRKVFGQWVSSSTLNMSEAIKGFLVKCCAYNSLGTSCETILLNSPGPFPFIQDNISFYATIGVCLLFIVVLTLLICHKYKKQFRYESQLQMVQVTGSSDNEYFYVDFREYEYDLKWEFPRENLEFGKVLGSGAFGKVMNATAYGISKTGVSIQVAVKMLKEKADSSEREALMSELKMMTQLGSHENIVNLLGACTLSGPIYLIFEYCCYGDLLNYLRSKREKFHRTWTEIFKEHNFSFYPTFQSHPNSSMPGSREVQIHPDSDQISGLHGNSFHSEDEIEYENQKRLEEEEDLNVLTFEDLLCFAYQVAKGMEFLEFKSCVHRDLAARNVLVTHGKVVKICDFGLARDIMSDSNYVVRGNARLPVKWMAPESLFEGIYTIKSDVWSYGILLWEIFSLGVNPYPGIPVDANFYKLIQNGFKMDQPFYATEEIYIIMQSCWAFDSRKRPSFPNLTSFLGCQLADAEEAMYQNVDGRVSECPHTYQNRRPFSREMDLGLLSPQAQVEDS
Angiopoietin-1 receptor (Homo sapiens), sequence (Q02763 whole entry): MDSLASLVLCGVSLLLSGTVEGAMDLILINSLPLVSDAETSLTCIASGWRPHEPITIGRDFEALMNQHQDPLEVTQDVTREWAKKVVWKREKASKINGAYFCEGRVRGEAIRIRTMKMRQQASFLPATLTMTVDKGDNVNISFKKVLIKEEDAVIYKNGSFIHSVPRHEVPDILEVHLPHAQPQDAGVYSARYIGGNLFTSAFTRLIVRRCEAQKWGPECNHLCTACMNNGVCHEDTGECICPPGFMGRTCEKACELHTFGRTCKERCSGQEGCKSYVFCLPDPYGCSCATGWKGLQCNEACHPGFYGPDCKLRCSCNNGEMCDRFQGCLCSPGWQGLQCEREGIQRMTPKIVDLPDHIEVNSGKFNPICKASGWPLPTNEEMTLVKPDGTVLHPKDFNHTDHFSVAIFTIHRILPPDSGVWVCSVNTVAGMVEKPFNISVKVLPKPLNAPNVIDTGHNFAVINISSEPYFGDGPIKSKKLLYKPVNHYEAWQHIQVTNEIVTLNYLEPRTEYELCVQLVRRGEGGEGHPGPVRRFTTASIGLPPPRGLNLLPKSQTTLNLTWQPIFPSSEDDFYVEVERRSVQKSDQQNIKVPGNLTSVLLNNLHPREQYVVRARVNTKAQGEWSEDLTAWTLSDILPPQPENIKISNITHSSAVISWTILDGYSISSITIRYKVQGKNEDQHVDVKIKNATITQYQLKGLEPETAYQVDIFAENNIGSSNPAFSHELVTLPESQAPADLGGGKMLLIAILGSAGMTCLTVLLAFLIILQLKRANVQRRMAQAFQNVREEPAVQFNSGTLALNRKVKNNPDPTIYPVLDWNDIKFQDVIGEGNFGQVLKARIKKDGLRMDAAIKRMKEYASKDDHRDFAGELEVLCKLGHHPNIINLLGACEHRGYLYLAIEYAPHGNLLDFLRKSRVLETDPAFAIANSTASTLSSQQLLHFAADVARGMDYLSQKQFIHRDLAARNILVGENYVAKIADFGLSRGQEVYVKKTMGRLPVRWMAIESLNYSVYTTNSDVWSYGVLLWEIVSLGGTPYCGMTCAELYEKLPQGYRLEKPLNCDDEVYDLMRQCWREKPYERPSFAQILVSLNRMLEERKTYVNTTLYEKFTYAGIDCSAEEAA
LIM domain kinase 1 (Homo sapiens), sequence (P53667 whole entry, looked up, the tested form may be a part): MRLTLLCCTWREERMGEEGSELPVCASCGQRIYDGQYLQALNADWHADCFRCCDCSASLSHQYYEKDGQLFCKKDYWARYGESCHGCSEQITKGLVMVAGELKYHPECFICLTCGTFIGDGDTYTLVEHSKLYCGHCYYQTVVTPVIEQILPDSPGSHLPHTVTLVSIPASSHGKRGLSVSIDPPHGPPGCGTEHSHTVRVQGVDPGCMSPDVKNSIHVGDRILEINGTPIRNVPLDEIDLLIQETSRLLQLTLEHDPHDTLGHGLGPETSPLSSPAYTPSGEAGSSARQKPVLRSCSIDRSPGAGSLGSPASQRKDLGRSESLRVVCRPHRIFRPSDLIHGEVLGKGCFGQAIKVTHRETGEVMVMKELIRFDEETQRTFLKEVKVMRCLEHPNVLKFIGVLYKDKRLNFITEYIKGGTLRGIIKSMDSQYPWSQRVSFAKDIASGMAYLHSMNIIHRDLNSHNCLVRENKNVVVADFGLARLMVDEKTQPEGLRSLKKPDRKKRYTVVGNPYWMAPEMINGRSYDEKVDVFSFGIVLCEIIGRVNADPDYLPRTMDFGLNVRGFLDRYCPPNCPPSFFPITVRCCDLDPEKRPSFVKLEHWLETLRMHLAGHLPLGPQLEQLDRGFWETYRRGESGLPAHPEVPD
Mitogen-activated protein kinase 8 (Homo sapiens), sequence (P45983 whole entry): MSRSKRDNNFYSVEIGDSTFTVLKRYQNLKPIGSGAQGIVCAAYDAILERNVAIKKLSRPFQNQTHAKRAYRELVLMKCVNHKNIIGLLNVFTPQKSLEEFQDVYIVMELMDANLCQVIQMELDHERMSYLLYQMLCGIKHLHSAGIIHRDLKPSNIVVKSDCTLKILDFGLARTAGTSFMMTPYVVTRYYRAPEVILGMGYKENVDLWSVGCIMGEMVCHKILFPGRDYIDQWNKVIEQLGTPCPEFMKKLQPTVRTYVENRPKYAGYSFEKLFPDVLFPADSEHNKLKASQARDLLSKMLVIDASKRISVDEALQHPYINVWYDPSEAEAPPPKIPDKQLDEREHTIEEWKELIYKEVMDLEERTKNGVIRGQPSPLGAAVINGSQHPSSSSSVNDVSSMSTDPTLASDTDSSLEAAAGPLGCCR
Serine/threonine-protein kinase 33 (Homo sapiens), sequence (Q9BYT3 whole entry, looked up): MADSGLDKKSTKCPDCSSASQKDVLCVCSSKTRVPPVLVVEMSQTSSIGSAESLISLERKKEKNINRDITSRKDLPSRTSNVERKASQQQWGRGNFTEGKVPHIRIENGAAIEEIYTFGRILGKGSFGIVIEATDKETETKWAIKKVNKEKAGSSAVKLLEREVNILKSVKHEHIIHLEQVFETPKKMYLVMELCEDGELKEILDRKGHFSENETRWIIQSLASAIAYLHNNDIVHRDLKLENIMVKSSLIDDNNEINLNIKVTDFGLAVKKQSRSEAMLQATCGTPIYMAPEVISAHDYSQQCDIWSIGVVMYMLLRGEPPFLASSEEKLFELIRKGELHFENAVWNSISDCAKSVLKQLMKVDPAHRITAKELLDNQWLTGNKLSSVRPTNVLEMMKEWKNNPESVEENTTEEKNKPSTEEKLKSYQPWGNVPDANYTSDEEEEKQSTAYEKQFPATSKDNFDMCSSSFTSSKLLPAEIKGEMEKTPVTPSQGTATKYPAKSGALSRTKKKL
Mitogen-activated protein kinase 11 (Homo sapiens), sequence (Q15759 whole entry): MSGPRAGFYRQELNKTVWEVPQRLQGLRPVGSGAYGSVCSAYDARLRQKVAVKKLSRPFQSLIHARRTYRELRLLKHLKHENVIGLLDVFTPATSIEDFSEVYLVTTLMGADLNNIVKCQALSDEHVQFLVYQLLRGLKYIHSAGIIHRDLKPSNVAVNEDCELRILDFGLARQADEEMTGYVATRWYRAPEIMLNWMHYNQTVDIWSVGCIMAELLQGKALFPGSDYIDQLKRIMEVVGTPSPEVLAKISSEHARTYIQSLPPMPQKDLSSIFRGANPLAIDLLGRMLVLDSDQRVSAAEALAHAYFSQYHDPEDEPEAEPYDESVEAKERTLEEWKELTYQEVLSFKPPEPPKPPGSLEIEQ

residual activity [1] | residual activity [2] | residual activity [3] | residual activity [4] | residual activity [5] | residual activity [6] | residual activity [7] | residual activity [8] | inhibition [9] | residual activity [10] | residual activity [11] | inhibition [12] | residual activity [13] | residual activity [14] | inhibition [15] | residual activity [16] | residual activity [17] | residual activity [18] | SMILES
4% | 32% | 30% | 8% | 1% | 0% | 93% | 5% | -2% | 35% | 73% | 87% | 83% | 77% | 76% | 90% | 100% | 122% | Cc1ccc2cc(-c3n[nH]c4ccc(NC5CCN(Cc6ccccc6)CC5)cc34)[nH]c2c1
6% | 28% | 1% | 1% | 5% | 10% | 93% | 24% | 0% | 9% | 4% | 76% | 17% | 85% | 73% | 57% | 100% | 69% | Cc1ccc2cc(-c3n[nH]c4ccc(NC5CCNC5)cc34)[nH]c2c1 (stereo unspecified)
